Active and inactive are the calls of the source. The rule behind the calls is not given here.
Columns and labels:
[1] = biological target: T1, Retinoic acid receptor RXR-alpha (Mus musculus) (UniProt P28700); assay: Transactivation of Gal4-LBD fused mouse RXRalpha (218 to 467) transfected in african green monkey CV1 cells assessed as luciferase activity at 2 uM after 6 hrs by Dual-light chemiluminescent assay relative to LGD1069; type: cell-based; settings: CV-1
T1 sequence (whole entry): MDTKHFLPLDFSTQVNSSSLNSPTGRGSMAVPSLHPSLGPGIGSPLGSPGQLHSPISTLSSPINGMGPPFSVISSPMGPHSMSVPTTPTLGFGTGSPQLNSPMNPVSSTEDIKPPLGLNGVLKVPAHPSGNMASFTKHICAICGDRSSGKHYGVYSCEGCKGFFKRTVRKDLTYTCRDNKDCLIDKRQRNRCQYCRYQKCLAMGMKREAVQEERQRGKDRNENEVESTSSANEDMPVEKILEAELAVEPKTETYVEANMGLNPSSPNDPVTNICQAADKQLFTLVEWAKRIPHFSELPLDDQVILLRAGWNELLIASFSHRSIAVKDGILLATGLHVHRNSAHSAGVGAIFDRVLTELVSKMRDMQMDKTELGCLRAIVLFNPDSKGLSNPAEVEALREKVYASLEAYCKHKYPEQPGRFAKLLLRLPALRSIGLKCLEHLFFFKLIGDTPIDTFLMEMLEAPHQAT

[2] = system: Jurkat; assay: Antiproliferative activity against human Jurkat T cells at 62.5 nM after 48 hrs by MTT assay; type: functional, cell-based
Method in brief: (§1)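 Jurkat T cells were resuspended at 10^5 cells/mL in RPMI with 0.5% FBS (10,000/well) and seeded immediately before dosing at 62.5 nM–2 μM for two days. Viability was read by MTT (4 h, 37 °C), formazan dissolved in 10% SDS/10 mM HCl, A595 with cell-free background subtracted. Values are relative to DMSO controls (≤0.1% v/v); at least two experiments in triplicate.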

[3] = biological target: T1, Retinoic acid receptor RXR-alpha (Mus musculus); assay: Transactivation of Gal4-LBD fused mouse RXRalpha (218 to 467) transfected in african green monkey CV1 cells assessed as luciferase activity at 2 uM after 6 hrs by Dual-light chemiluminescent assay relative to 9-cis-retinoic acid; type: cell-based; settings: CV-1
Method in brief: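 Transfected CV-1 cells carried Gal4-LBD constructs: hRARα 156–462, hRARβ 169–448, hRARγ 178–454 or mRXRα 218–467. Transfection used 10 ng Gal4-LBD, 100 ng UAS-luciferase and 25 ng β-gal vector. After 16 h the medium was changed to 5% charcoal-treated FBS. Cells were stimulated with 2 μM analog for 6 h (RARα, RARβ, RXRα) or 20 h (RARγ). Reference agonists were 1 μM atRA (RARα) and 1 μM 9cRA (RXRα). Luciferase and β-galactosidase were read by chemiluminescence.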

[4] = biological target: T2, Retinoic acid receptor alpha (Homo sapiens) (UniProt P10276); assay: Transactivation of Gal4-LBD fused human RARalpha (156 to 454) transfected in african green monkey CV1 cells assessed as luciferase activity at 2 uM after 6 hrs by Dual-light chemiluminescent assay; type: cell-based; settings: CV-1
T2 sequence (whole entry): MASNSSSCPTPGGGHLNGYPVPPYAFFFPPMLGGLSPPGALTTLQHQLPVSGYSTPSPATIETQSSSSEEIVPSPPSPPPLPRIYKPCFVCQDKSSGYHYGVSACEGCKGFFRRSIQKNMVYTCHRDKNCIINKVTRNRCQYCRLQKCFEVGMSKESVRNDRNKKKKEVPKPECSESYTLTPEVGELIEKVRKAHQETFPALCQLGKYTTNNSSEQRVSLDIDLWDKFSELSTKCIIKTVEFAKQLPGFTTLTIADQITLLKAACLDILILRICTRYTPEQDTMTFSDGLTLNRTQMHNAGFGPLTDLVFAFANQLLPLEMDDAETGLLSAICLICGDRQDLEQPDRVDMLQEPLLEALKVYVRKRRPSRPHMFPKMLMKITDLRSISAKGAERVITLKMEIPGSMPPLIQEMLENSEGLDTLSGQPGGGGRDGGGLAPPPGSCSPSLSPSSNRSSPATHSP

[5] = system: Jurkat; assay: Antiproliferative activity against human Jurkat T cells after 48 hrs by MTT assay
[6] = system: Jurkat; assay: Induction of apoptosis in human Jurkat T cells assessed as induction of DEVDase activity at 4 uM after 4 hrs by fluorescence assay; type: functional, cell-based
Method in brief: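 Jurkat cells (40,000/well, 10^6 cells/mL, RPMI with 0.5% FBS) were treated for 4 h; controls got 0.1% DMSO. Lysis was in CE buffer (PIPES pH 7, NP-40, cytochalasin B, protease inhibitors) for 30 min at 4 °C. Lysates were mixed with 2x caspase buffer (HEPES pH 7.4, CHAPS, sucrose) holding 100 μM Ac-DEVD-AFC and incubated at 37 °C for 30 min. AFC was read every 2 min, ex 390/em 510 nm.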

[7] = biological target: T3, Retinoic acid receptor RXR-alpha (Mus musculus, UniProt P28700); assay: Transactivation of Gal4-LBD fused mouse RXRalpha (218 to 467) transfected in african green monkey CV1 cells assessed as luciferase activity at after 6 hrs by Dual-light chemiluminescent assay; type: cell-based, CV-1
T3 sequence (P28700 whole entry): T1 sequence (whole entry)

[8] = system: T47D; assay: Antiproliferative activity against human T47D cells at 4 uM after 48 hrs by MTT assay; type: functional
Method in brief: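 Epithelial cancer lines came from ATCC and were seeded the day before in complete medium: PC-3, SkOV3 and A549 at 3,000/well; MiaPaCa-2 and BxPC-3 at 4,000; T-47D and MDA-MB-468 at 5,000. Medium was switched to 0.5% FBS just before exposure to 4 μM. Read-out was MTT (4 h, 37 °C), SDS/HCl solubilisation, A595 minus cell-free blank. Growth inhibition was taken versus DMSO (≤0.1% v/v) controls, ≥2 experiments in triplicate.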

[9] = system: Jurkat; assay: Antiproliferative activity against human Jurkat T cells at 2 uM after 48 hrs by MTT assay; type: functional, cell-based; method in brief: as §1

Activity [1] [%]	Activity [3] [%]	Activity [4]	IC50 [5] [nM]	EC50 [7] [nM]	Compound	Activity [2]	Activity [6]	inhibition at 4 µM [8] [%]	Activity [9]
45	45	inactive	707	667	COCCOCOc1cc(C)c(-c2ccc3cc(C(=O)O)ccc3c2Cl)cc1C12CC3CC(CC(C3)C1)C2	inactive	Active	46.1	
		inactive		1140	COCCOCOc1cc(C)c(-c2ccc(CC(=O)O)cc2Cl)cc1C12CC3CC(CC(C3)C1)C2			27.6	Active

Source: ChEMBL document CHEMBL1158389, “Highly twisted adamantyl arotinoids: synthesis, antiproliferative effects and RXR transactivation profiles” (Eur J Med Chem, 2009)
